As a reminder, the Ki is a measure of affinity in units of concentration, obtained from inhibition or displacement.

Where a SMILES comes first, the peptide text is derived from it.

Sequence of Kappa-type opioid receptor (P41145 whole entry): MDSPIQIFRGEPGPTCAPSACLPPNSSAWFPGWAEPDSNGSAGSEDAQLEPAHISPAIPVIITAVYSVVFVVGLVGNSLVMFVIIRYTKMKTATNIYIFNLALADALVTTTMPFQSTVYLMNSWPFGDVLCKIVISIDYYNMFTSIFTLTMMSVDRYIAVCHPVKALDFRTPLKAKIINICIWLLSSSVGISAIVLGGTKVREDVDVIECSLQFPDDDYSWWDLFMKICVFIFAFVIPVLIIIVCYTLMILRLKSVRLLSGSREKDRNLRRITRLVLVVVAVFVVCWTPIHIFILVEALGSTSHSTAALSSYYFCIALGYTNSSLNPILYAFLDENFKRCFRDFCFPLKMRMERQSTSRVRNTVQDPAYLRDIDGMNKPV

The assay concerns the target Kappa-type opioid receptor (Homo sapiens, UniProt P41145). Description: Displacement of [3H]U69593 from human kappa opioid receptor expressed in CHO-K1 cells incubated for 1 hr by 1450 microbeta scintillation counter analysis. The format is cell-based. The procedure, abridged: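 Membranes from transiently KOR-transfected CHO-K1 cells (~2 µg/well) used in SPA with 3H-U69,593 (1 nM). Competitor ranged 1 pM–10 µM in 50 mM Tris-HCl pH 7.4, 5 mM MgCl2, 0.1% BSA. Incubated 1 h at room temperature with shaking. Nonspecific binding defined with 10 µM dynorphin A. Sigmoidal dose-response fit; at least three independent experiments in triplicate.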
(In a radioligand displacement assay an active substance lowers the binding of a labelled ligand.)
As to `N=C(N)NCCC[C@@H](NC(=O)[C@@H](CCCNC(=N)N)NC(=O)[C@@H]1CCCN1C(=O)c1ccccc1)C(=O)N[C@@H](CCC(N)=O)C(=O)N[C@@H](CC1CCCCC1)C(=O)N[C@H]1CSSC[C@@H](C(=O)O)NC1=O`, the Ki is 2140 nM.
`N=C(N)NCCC[C@@H](NC(=O)c1cccc(Cl)c1)C(=O)N[C@H](CCCNC(=N)N)C(=O)N[C@@H](CCC(N)=O)C(=O)N[C@@H](CC1CCCCC1)C(=O)N[C@H]1CSSC[C@@H](C(N)=O)NC1=O`: the affinity, expressed as Ki, was 6.7 nM.
`CN(C(=O)[C@H](CC1CCCCC1)NC(=O)[C@H](CCC(N)=O)NC(=O)[C@@H](CCCNC(=N)N)NC(=O)[C@@H](CCCNC(=N)N)NC(=O)[C@@H]1CCCN1C(=O)c1ccccc1)[C@H]1CSSC[C@@H](C(N)=O)NC1=O` registered an inhibitory constant (Ki) of 15 nM. This Ki lies about 2.2-fold higher than the previous one.
Molecule `N=C(N)NCCC[C@@H](NC(=O)Cc1ccc(F)cc1)C(=O)N[C@H](CCCNC(=N)N)C(=O)N[C@@H](CCC(N)=O)C(=O)N[C@@H](CC1CCCCC1)C(=O)N[C@H]1CSSC[C@@H](C(N)=O)NC1=O` gave a Ki of 1.2 nM.
For the molecule `CC[C@H](C)[C@@H]1NC(=O)[C@H](CCC(N)=O)NC(=O)[C@H](CCCNC(=N)N)NC(=O)[C@H](CCCNC(=N)N)NC(=O)[C@@H]2CSSC[C@H](NC1=O)C(=O)N[C@H](C(N)=O)CSSC[C@H](NC(=O)[C@@H](N)CC(N)=O)C(=O)N2` (HELM PEPTIDE1{N.C.C.R.R.Q.I.C.C.[am]}$PEPTIDE1,PEPTIDE1,2:R3-9:R3|PEPTIDE1,PEPTIDE1,3:R3-8:R3$$$V2.0), the Ki was found to be 580 nM. This Ki is about 480-fold higher than that of the molecule before.
Then `N=C(N)NCCC[C@@H](NC(=O)[C@@H](CCCNC(=N)N)NC(=O)[C@@H]1CCCN1C(=O)c1ccccc1)C(=O)N[C@@H](CCC(N)=O)C(=O)N[C@@H](CC1CCCCC1)C(=O)N[C@H]1CSCSC[C@@H](C(N)=O)NC1=O`, with 15.8 nM.
Molecule `N=C(N)NCCC[C@@H](NC(=O)[C@@H](CCCNC(=N)N)NC(=O)[C@@H]1CCCN1C(=O)c1ccccc1)C(=O)N[C@@H](CCC(N)=O)C(=O)N[C@@H](CC1CCCCC1)C(=O)N1CCSSC[C@@H](C(N)=O)NC(=O)C1` showed a Ki of 199 nM. Compared with the last molecule, the Ki is about 13-fold higher.
Take `CC[C@H](C)[C@H](NC(=O)[C@H](CCC(N)=O)NC(=O)[C@H](CCCNC(=N)N)NC(=O)[C@H](CCCNC(N)=O)NC(=O)[C@@H]1CSSC[C@H](NC(=O)[C@@H](N)CC(N)=O)C(=O)N1)C(=O)N[C@H]1CSSC[C@@H](C(N)=O)NC1=O` (HELM PEPTIDE1{N.C.C.[Cit].R.Q.I.C.C.[am]}$PEPTIDE1,PEPTIDE1,2:R3-3:R3|PEPTIDE1,PEPTIDE1,8:R3-9:R3$$$V2.0): the Ki was 218 nM.
The molecule `CC(C)C[C@H](NC(=O)[C@H](CCC(N)=O)NC(=O)[C@H](CCCNC(=N)N)NC(=O)[C@H](CCCNC(=N)N)NC(=O)[C@@H]1CSSC[C@H](NC(=O)[C@@H](N)CC(N)=O)C(=O)N1)C(=O)N[C@H]1CSSC[C@@H](C(N)=O)NC1=O` (HELM PEPTIDE1{N.C.C.R.R.Q.L.C.C.[am]}$PEPTIDE1,PEPTIDE1,2:R3-3:R3|PEPTIDE1,PEPTIDE1,8:R3-9:R3$$$V2.0) returned a Ki of 24 nM.
The molecule `N=C(N)NCCC[C@@H](NC(=O)Cc1cccc(Br)c1)C(=O)N[C@H](CCCNC(=N)N)C(=O)N[C@@H](CCC(N)=O)C(=O)N[C@@H](CC1CCCCC1)C(=O)N[C@H]1CSSC[C@@H](C(N)=O)NC1=O` gave a Ki of 1.2 nM.
In turn, `CC[C@H](C)[C@H](NC(=O)[C@H](CCC(N)=O)NC(=O)[C@H](CCCNC(=N)N)NC(=O)[C@H](CCCCN)NC(=O)[C@@H]1CSSC[C@H](NC(=O)[C@@H](N)CC(N)=O)C(=O)N1)C(=O)N[C@H]1CSSC[C@@H](C(N)=O)NC1=O` (HELM PEPTIDE1{N.C.C.K.R.Q.I.C.C.[am]}$PEPTIDE1,PEPTIDE1,2:R3-3:R3|PEPTIDE1,PEPTIDE1,8:R3-9:R3$$$V2.0) displayed a Ki of 426 nM.
As to `N=C(N)NCCC[C@@H](NC(=O)[C@@H](CCCNC(=N)N)NC(=O)[C@@H]1CCCN1C(=O)c1ccccc1)C(=O)N[C@@H](CO)C(=O)N[C@@H](CC1CCCCC1)C(=O)N[C@H]1CSSC[C@@H](C(N)=O)NC1=O`, the Ki is 0.42 nM. This Ki lies about 1000-fold lower than the previous one.
Molecule `N=C(N)NCCC[C@@H](NC(=O)[C@@H](CCCNC(=N)N)NC(=O)[C@@H]1CCCN1C(=O)c1ccccc1)C(=O)N[C@@H](CCC(N)=O)C(=O)N[C@@H](CC1CCCCC1)C(=O)N1C[C@@H]2C[C@H]1C(=O)N[C@H](C(N)=O)CSS2` had a Ki of 786 nM.
`N=C(N)NCCC[C@H](NC(=O)[C@H](CCCNC(=N)N)NC(=O)[C@@H]1CSSC[C@H](NC(=O)[C@@H](N)CC(N)=O)C(=O)N1)C(=O)N[C@@H](CCC(N)=O)C(=O)N[C@@H](Cc1ccccc1)C(=O)N[C@H]1CSSC[C@@H](C(N)=O)NC1=O` (HELM PEPTIDE1{N.C.C.R.R.Q.F.C.C.[am]}$PEPTIDE1,PEPTIDE1,2:R3-3:R3|PEPTIDE1,PEPTIDE1,8:R3-9:R3$$$V2.0) displayed a Ki of 28 nM.
In the case of `N=C(N)NCCC[C@@H](NC(=O)[C@@H](CCCNC(=N)N)NC(=O)[C@@H]1CCCN1C(=O)c1ccccc1)C(=O)N[C@@H](CCCCN)C(=O)N[C@@H](CC1CCCCC1)C(=O)N[C@H]1CSSC[C@@H](C(N)=O)NC1=O`, affinity was put at a Ki of 0.59 nM.
In turn, `CC[C@H](C)[C@H](NC(=O)[C@H](CCC(N)=O)NC(=O)[C@H](CCCNC(N)=O)NC(=O)[C@H](CCCNC(=N)N)NC(=O)[C@@H]1CSSC[C@H](NC(=O)[C@@H](N)CC(N)=O)C(=O)N1)C(=O)NC1CSSC[C@@H](C(N)=O)NC1=O` (single isomer, unassigned) had a Ki of 387 nM. Compared with the last molecule, the Ki is about 660-fold higher.
Regarding `C[C@H](NC(=O)[C@H](CCC(N)=O)NC(=O)[C@H](CCCNC(=N)N)NC(=O)[C@H](CCCNC(=N)N)NC(=O)[C@@H]1CSSC[C@H](NC(=O)[C@@H](N)CC(N)=O)C(=O)N1)C(=O)N[C@H]1CSSC[C@@H](C(N)=O)NC1=O` (HELM PEPTIDE1{N.C.C.R.R.Q.A.C.C.[am]}$PEPTIDE1,PEPTIDE1,2:R3-3:R3|PEPTIDE1,PEPTIDE1,8:R3-9:R3$$$V2.0), the affinity corresponds to a Ki of 2450 nM.
With `N=C(N)NCCC[C@@H](NC(=O)[C@@H](CCCNC(=N)N)NC(=O)[C@@H]1CCCN1C(=O)c1ccccc1)C(=O)N[C@@H](CCC(=O)O)C(=O)N[C@@H](CC1CCCCC1)C(=O)N[C@H]1CSSC[C@@H](C(N)=O)NC1=O`, the affinity, expressed as Ki, was 19.4 nM.
As for `N=C(N)NCCC[C@@H](NC(=O)[C@@H](CCCNC(=N)N)NC(=O)[C@@H]1CCCN1C(=O)c1ccc(Cl)cc1)C(=O)N[C@@H](CCC(N)=O)C(=O)N[C@@H](CC1CCCCC1)C(=O)N[C@H]1CSSC[C@@H](C(=O)O)NC1=O`, the Ki amounted to 795 nM.
On to `N=C(N)NCCC[C@@H](NC(=O)Cc1cccc(Cl)c1)C(=O)N[C@H](CCCNC(=N)N)C(=O)N[C@@H](CCC(N)=O)C(=O)N[C@@H](CC1CCCCC1)C(=O)N[C@H]1CSSC[C@@H](C(N)=O)NC1=O`, for which the inhibitory constant (Ki) turned out to be 2.1 nM. Compared with the last molecule, the Ki is about 380-fold lower.
The same measure for `CC[C@H](C)[C@H](NC(=O)[C@H](CCC(N)=O)NC(=O)[C@H](Cc1c[nH]cn1)NC(=O)[C@H](CCCNC(=N)N)NC(=O)[C@@H]1CSSC[C@H](NC(=O)[C@@H](N)CC(N)=O)C(=O)N1)C(=O)N[C@H]1CSSC[C@@H](C(N)=O)NC1=O` (HELM PEPTIDE1{N.C.C.R.H.Q.I.C.C.[am]}$PEPTIDE1,PEPTIDE1,2:R3-3:R3|PEPTIDE1,PEPTIDE1,8:R3-9:R3$$$V2.0): 85 nM; for `N=C(N)NCCC[C@@H](NC(=O)[C@@H]1CCC(=O)N1)C(=O)N[C@H](CCCNC(=N)N)C(=O)N[C@@H](CCC(N)=O)C(=O)N[C@@H](CC1CCCCC1)C(=O)N[C@H]1CSSCC[C@@H](C(N)=O)NC1=O`: 1570 nM.
For the molecule `CC[C@H](C)[C@H](NC(=O)[C@H](CCC(N)=O)NC(=O)[C@H](CCCNC(=N)N)NC(=O)[C@H](C)NC(=O)[C@@H]1CSSC[C@H](NC(=O)[C@@H](N)CC(N)=O)C(=O)N1)C(=O)N[C@H]1CSSC[C@@H](C(N)=O)NC1=O` (HELM PEPTIDE1{N.C.C.A.R.Q.I.C.C.[am]}$PEPTIDE1,PEPTIDE1,2:R3-3:R3|PEPTIDE1,PEPTIDE1,8:R3-9:R3$$$V2.0), the Ki is 170 nM. Compared with the last molecule, the Ki is about 9.2-fold lower.
For the molecule `N=C(N)NCCC[C@@H](NC(=O)[C@@H](CCCNC(=N)N)NC(=O)[C@@H]1CCCN1C(=O)c1ccccc1)C(=O)N[C@@H](CC(=O)O)C(=O)N[C@@H](CC1CCCCC1)C(=O)N[C@H]1CSSC[C@@H](C(N)=O)NC1=O`, the Ki was 10.2 nM.
As to `N=C(N)NCCC[C@H](NC(=O)[C@@H]1CCC(=O)N1)C(=O)N[C@@H](CCCNC(=N)N)C(=O)N[C@@H](CCC(N)=O)C(=O)N[C@@H](CC1CCCCC1)C(=O)N[C@H]1CCCCN(CC(N)=O)C1=O` (HELM PEPTIDE1{[Glp].R.R.Q.[Cha].[NC(=O)CN1CCCC[C@H](N[*:1])C1=O]}$$$$V2.0), the inhibitory constant (Ki) was found to be 12900 nM.
Regarding `N=C(N)NCCC[C@@H](NC(=O)[C@@H](CCCNC(=N)N)NC(=O)[C@@H]1CCCN1C(=O)c1ccccc1)C(=O)N[C@@H](CC(N)=O)C(=O)N[C@@H](CC1CCCCC1)C(=O)N[C@H]1CSSC[C@@H](C(N)=O)NC1=O`, affinity was put at a Ki of 0.61 nM.
As to `CC(C)[C@H](NC(=O)[C@H](CCC(N)=O)NC(=O)[C@H](CCCNC(=N)N)NC(=O)[C@H](CCCNC(=N)N)NC(=O)[C@@H]1CSSC[C@H](NC(=O)[C@@H](N)CC(N)=O)C(=O)N1)C(=O)N[C@H]1CSSC[C@@H](C(N)=O)NC1=O` (HELM PEPTIDE1{N.C.C.R.R.Q.V.C.C.[am]}$PEPTIDE1,PEPTIDE1,2:R3-3:R3|PEPTIDE1,PEPTIDE1,8:R3-9:R3$$$V2.0), affinity was put at a Ki of 664 nM.
`N=C(N)NCCC[C@@H](NC(=O)[C@@H]1CCC(=O)N1)C(=O)N[C@H](CCCNC(=N)N)C(=O)N[C@@H](CCC(N)=O)C(=O)N[C@@H](CC1CCCCC1)C(=O)N[C@H]1CCSSC[C@@H](C(N)=O)NC1=O` came in with a Ki of 783 nM.
`CC[C@H](C)[C@@H]1NC(=O)[C@H](CCC(N)=O)NC(=O)[C@H](CCCNC(=N)N)NC(=O)[C@H](CCCNC(=N)N)NC(=O)[C@@H]2CSSC[C@@H](C(N)=O)NC(=O)[C@H](CSSC[C@H](NC(=O)[C@@H](N)CC(N)=O)C(=O)N2)NC1=O` (HELM PEPTIDE1{N.C.C.R.R.Q.I.C.C.[am]}$PEPTIDE1,PEPTIDE1,2:R3-8:R3|PEPTIDE1,PEPTIDE1,3:R3-9:R3$$$V2.0): the affinity, expressed as Ki, was 1470 nM.
`N=C(N)NCCC[C@@H](NC(=O)[C@@H](CCCNC(=N)N)NC(=O)[C@@H]1CCCN1C(=O)c1ccccc1)C(=O)N[C@@H](Cc1ccccc1)C(=O)N[C@@H](CC1CCCCC1)C(=O)N[C@H]1CSSC[C@@H](C(N)=O)NC1=O` came in with a Ki of 0.59 nM.

The values above are taken from ChEMBL document CHEMBL5252514, “Conopeptide-Derived κ-Opioid Agonists (Conorphins): Potent, Selective, and Metabolic Stable Dynorphin A Mimetics with Antinociceptive Properties” (J Med Chem, 2016).
